This note sets out measurements from ChEMBL document CHEMBL1212840, “Lysine N(epsilon)-trimethylation, a tool for improving the selectivity of antimicrobial peptides” (J Med Chem, 2010).

Square brackets hold non-standard residues; d marks the D form. Peptide text beside a SMILES is read from it. Lys(Me3) = C[N+](C)(C)CCCC[C@H](N)C(=O)O Some results are limits rather than exact numbers.

The test system of one data set is Acinetobacter baumannii. The experiment in a line: Antimicrobial activity against Acinetobacter baumannii ATCC 19606 ATCC 19606 by turbidimetry. It counts as functional.
Data set [1] concerns Leishmania pifanoi. Kind of data set: Antileishmanial activity against Leishmania pifonoi MHOM/VE/60/LTrod amastigotes after 4 hrs by MTT assay. For orientation: Tetrazolium dyes change colour on reduction, which living cells bring about.
The nature of data set [2]: Toxicity in sheep erythrocyte assessed as hemolysis. Type of data set: cell-based, Ovis aries. Conditions: sheep erythrocytes. The essentials: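 Washed sheep erythrocytes at 2 107 cells/mL in Hank's medium were exposed to peptide for 4 h at 37 °C, then spun (5 min, 4 °C). Hemoglobin in the supernatant was read at 550 nm. HC50 is the peptide concentration releasing 50% of the hemoglobin freed by 0.1% Triton X-100.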

Data set [3] in a line: Selectivity index, ratio of HC50 for sheep erythrocyte to MIC50 for Staphylococcus aureus CECT 240. It counts as functional.
Data set [4] concerns Leishmania pifanoi. The experiment in a line: Antileishmanial activity against Leishmania pifonoi MHOM/VE/60/LTrod promastigotes after 72 hrs by MTT assay. It counts as functional, organism-based.
Data set [5] is described as follows: Selectivity index, ratio of IC50 for sheep erythrocyte to LC50 for Leishmania donovani MHOM/SD/001S-2D promastigotes. The method, boiled down: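 SI = HC50/LC50. For HC50, washed sheep erythrocytes at 2 × 10^7 cells/mL in Hank's are exposed to peptide for 4 h at 37 °C. Hemoglobin in the supernatant is read at 550 nm; 0.1% Triton X-100 gives full lysis, and HC50 is 50% release.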

The test system of data set [6] is Leishmania donovani. The experiment in a line: Antileishmanial activity against Leishmania donovani MHOM/SD/001S-2D promastigotes after 4 hrs by MTT assay.
The test system of data set [7] is Leishmania donovani. Kind of data set: Antileishmanial activity against Leishmania donovani MHOM/SD/001S-2D promastigotes after 72 hrs by MTT assay. It counts as functional, organism-based. The essentials: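 L. donovani promastigotes (strain MHOM/SD/00/1S-2D) are harvested at late exponential phase and washed in Hank's + 20 mM D-glucose, pH 7.2. They are treated with peptide at 2 × 10^7 parasites/mL for 4 h at 26 °C. A 20 μL aliquot then goes into complete medium for 72 h at 26 °C to let survivors proliferate. LC50 is 50% inhibition of proliferation. Triplicates, repeated at least twice.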

The nature of data set [8]: Selectivity index, ratio of HC50 for sheep erythrocyte to MIC50 for Acinetobacter baumannii ATCC 19606 ATCC 19606. It counts as functional.
A further data set relates to Staphylococcus aureus. Kind of data set: Antimicrobial activity against Staphylococcus aureus CECT 240 by turbidimetry. It counts as functional.
The nature of data set [9]: Selectivity index, ratio of IC50 for sheep erythrocyte to LC50 for Leishmania pifanoi MHOM/VE/60/LTrod amastigotes. The method, boiled down:
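SI = HC50/LC50. HC50 comes from sheep erythrocytes (2 × 10^7 cells/mL in Hank's, 4 h, 37 °C, hemoglobin at 550 nm, 0.1% Triton X-100 as full lysis). For LC50, L. pifanoi axenic amastigotes at 2 × 10^7/mL in Hank's + 20 mM glucose get peptide for 4 h at 32 °C. An aliquot is then regrown in complete medium for 96 h at 32 °C.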

The MIC50 is an inhibitory concentration at the 50% level, which refers to growth in some studies and to a panel of isolates in others. High values mean weaker potency, low ones greater potency. A word on the IC50: it is the concentration needed to halve the response being measured. A low value points to greater potency in that assay. As usually defined, the HC50 is the concentration giving 50% haemolysis. The term LC50 denotes the concentration lethal to half of the exposed cells or organisms. Consider `CC[C@H](C)[C@H](NC(=O)[C@H](CCCCN)NC(=O)[C@H](CCCCN)NC(=O)[C@H](Cc1ccccc1)NC(=O)[C@H](CC(C)C)NC(=O)[C@H](CCCCN)NC(=O)[C@H](Cc1c[nH]c2ccccc12)NC(=O)[C@@H](N)CCCCN)C(=O)NCC(=O)N[C@@H](C)C(=O)N[C@H](C(=O)N[C@@H](CC(C)C)C(=O)N[C@@H](CCCC[N+](C)(C)C)C(=O)N[C@H](C(=O)N[C@@H](CC(C)C)C(N)=O)C(C)C)C(C)C.[Cl-]` (H-KWKLFKKIGAVL[Lys(Me3)]VL-NH2), for which the MIC50 in the data set with Acinetobacter baumannii was found to be 2.1 µM; against Staphylococcus aureus it was 4.4 µM. In addition, the IC50 in the data set on Leishmania pifanoi [1] was determined as 10.1 µM; in the data set on Leishmania donovani [6] it was 3.5 µM. The HC50 in [2] is 157 µM. Besides, the “Selectivity Index” value in [3] is reported as 35.8; in [5], 63; in data set [8], 74.9; in [9], 13.5. In addition, the LC50 in the data set on Leishmania pifanoi [4] was determined as 11.6 µM; with Leishmania donovani [7] it was 2.5 µM.
Regarding `CC[C@H](C)[C@H](NC(=O)[C@H](CCCC[N+](C)(C)C)NC(=O)[C@H](CCCCN)NC(=O)[C@H](Cc1ccccc1)NC(=O)[C@H](CC(C)C)NC(=O)[C@H](CCCCN)NC(=O)[C@H](Cc1c[nH]c2ccccc12)NC(=O)[C@@H](N)CCCCN)C(=O)NCC(=O)N[C@@H](C)C(=O)N[C@H](C(=O)N[C@@H](CC(C)C)C(=O)N[C@@H](CCCCN)C(=O)N[C@H](C(=O)N[C@@H](CC(C)C)C(N)=O)C(C)C)C(C)C.[Cl-]` (H-KWKLFK[Lys(Me3)]IGAVLKVL-NH2), the values for the MIC50 with Acinetobacter baumannii and against Staphylococcus aureus were 1.9 µM and 7.2 µM, respectively. The IC50 was 11.4 µM with Leishmania pifanoi [1] and 3.7 µM with Leishmania donovani [6]. Further, the HC50 in data set [2] was 164 µM. For the same compound, the “Selectivity Index” value amounted to 22.8 in [3], 71.3 in [5], 86.3 in data set [8] and 13.5 in data set [9]. Also, the LC50 with Leishmania pifanoi [4] was 12.1 µM; in the data set with Leishmania donovani [7], 2.3 µM.
For the compound `CC[C@H](C)[C@H](NC(=O)[C@H](CCCCN)NC(=O)[C@H](CCCC[N+](C)(C)C)NC(=O)[C@H](Cc1ccccc1)NC(=O)[C@H](CC(C)C)NC(=O)[C@H](CCCCN)NC(=O)[C@H](Cc1c[nH]c2ccccc12)NC(=O)[C@@H](N)CCCCN)C(=O)NCC(=O)N[C@@H](C)C(=O)N[C@H](C(=O)N[C@@H](CC(C)C)C(=O)N[C@@H](CCCCN)C(=O)N[C@H](C(=O)N[C@@H](CC(C)C)C(N)=O)C(C)C)C(C)C.[Cl-]` (H-KWKLF[Lys(Me3)]KIGAVLKVL-NH2), the MIC50 was found to be 1.4 µM in the data set with Acinetobacter baumannii and 4.6 µM against Staphylococcus aureus. Also, the results for the IC50 with Leishmania pifanoi [1] and in the data set with Leishmania donovani [6] were 13.4 µM and 3.7 µM, respectively. Further, in data set [2], the HC50 was determined as 158 µM. Moreover, the “Selectivity Index” value in data set [3] is 34.3; in [5], 92.7; in [8] it was 112.2; in data set [9], 9.6. Further, the results for the LC50 with Leishmania pifanoi [4] and in the data set with Leishmania donovani [7] were 16.3 µM and 1.7 µM, respectively.
With `CC[C@H](C)[C@H](NC(=O)[C@H](CCCC[N+](C)(C)C)NC(=O)[C@H](CCCC[N+](C)(C)C)NC(=O)[C@H](Cc1ccccc1)NC(=O)[C@H](CC(C)C)NC(=O)[C@H](CCCCN)NC(=O)[C@H](Cc1c[nH]c2ccccc12)NC(=O)[C@@H](N)CCCCN)C(=O)NCC(=O)N[C@@H](C)C(=O)N[C@H](C(=O)N[C@@H](CC(C)C)C(=O)N[C@@H](CCCCN)C(=O)N[C@H](C(=O)N[C@@H](CC(C)C)C(N)=O)C(C)C)C(C)C.[Cl-].[Cl-]` (H-KWKLF[Lys(Me3)][Lys(Me3)]IGAVLKVL-NH2), the MIC50 in the data set on Acinetobacter baumannii was 2.6 µM; with Staphylococcus aureus, 10.7 µM. For the same compound, the values for the IC50 in the data set on Leishmania pifanoi [1] and with Leishmania donovani [6] were 9.2 µM and 6.1 µM, respectively. Also, the HC50 in data set [2] was found to be 134 µM. For the same compound, the “Selectivity Index” value in [3] is recorded as 12.5; in data set [5], 25.3; in data set [8] it was 51.5; in data set [9] it was 4.9. Moreover, the LC50 in the data set with Leishmania pifanoi [4] came out at 27 µM; with Leishmania donovani [7] it was 5.3 µM.
For `CC[C@H](C)[C@H](NC(=O)[C@H](CCCCN)NC(=O)[C@H](CCCCN)NC(=O)[C@H](Cc1ccccc1)NC(=O)[C@H](CC(C)C)NC(=O)[C@H](CCCC[N+](C)(C)C)NC(=O)[C@H](Cc1c[nH]c2ccccc12)NC(=O)[C@@H](N)CCCCN)C(=O)NCC(=O)N[C@@H](C)C(=O)N[C@H](C(=O)N[C@@H](CC(C)C)C(=O)N[C@@H](CCCCN)C(=O)N[C@H](C(=O)N[C@@H](CC(C)C)C(N)=O)C(C)C)C(C)C.[Cl-]` (H-KW[Lys(Me3)]LFKKIGAVLKVL-NH2), the MIC50 is 1.7 µM with Acinetobacter baumannii and 2.4 µM against Staphylococcus aureus. The IC50 in the data set on Leishmania pifanoi [1] stood at 9.4 µM; with Leishmania donovani [6] it was 3.3 µM. For the same compound, in data set [2], the HC50 was 85.6 µM. The “Selectivity Index” value in data set [3] worked out at 35.7; in [5], 27.6; in [8], 50.3; in data set [9], 10.4. In addition, the LC50 turned out to be 8.2 µM in the data set on Leishmania pifanoi [4] and 3.1 µM with Leishmania donovani [7].
Turning to `CC[C@H](C)[C@H](NC(=O)[C@H](CCCCN)NC(=O)[C@H](CCCC[N+](C)(C)C)NC(=O)[C@H](Cc1ccccc1)NC(=O)[C@H](CC(C)C)NC(=O)[C@H](CCCC[N+](C)(C)C)NC(=O)[C@H](Cc1c[nH]c2ccccc12)NC(=O)[C@@H](N)CCCCN)C(=O)NCC(=O)N[C@@H](C)C(=O)N[C@H](C(=O)N[C@@H](CC(C)C)C(=O)N[C@@H](CCCCN)C(=O)N[C@H](C(=O)N[C@@H](CC(C)C)C(N)=O)C(C)C)C(C)C.[Cl-].[Cl-]` (H-KW[Lys(Me3)]LF[Lys(Me3)]KIGAVLKVL-NH2), the values for the MIC50 against Acinetobacter baumannii and against Staphylococcus aureus were 2 µM and 6.2 µM, respectively. Further, the IC50 came to 7.4 µM with Leishmania pifanoi [1] and 5.1 µM with Leishmania donovani [6]. In data set [2], the HC50 is 117 µM. Also, the “Selectivity Index” value in [3] was determined as 18.9; in [5], 17.4; in [8], 58.6; in data set [9] it was 7.1. Moreover, the median lethal concentration (LC50) in the data set with Leishmania pifanoi [4] amounted to 16.5 µM; with Leishmania donovani [7] it was 6.7 µM.
With `CC[C@H](C)[C@H](NC(=O)[C@H](CCCCN)NC(=O)[C@H](CCCCN)NC(=O)[C@H](Cc1ccccc1)NC(=O)[C@H](CC(C)C)NC(=O)[C@H](CCCCN)NC(=O)[C@H](Cc1c[nH]c2ccccc12)NC(=O)[C@@H](N)CCCC[N+](C)(C)C)C(=O)NCC(=O)N[C@@H](C)C(=O)N[C@H](C(=O)N[C@@H](CC(C)C)C(=O)N[C@@H](CCCCN)C(=O)N[C@H](C(=O)N[C@@H](CC(C)C)C(N)=O)C(C)C)C(C)C.[Cl-]` (H-[Lys(Me3)]WKLFKKIGAVLKVL-NH2), the figures for the MIC50 with Acinetobacter baumannii and in the data set with Staphylococcus aureus were 1.3 µM and 3.4 µM, respectively. Also, the IC50 with Leishmania pifanoi [1] was 6 µM; in the data set on Leishmania donovani [6] it was 3.9 µM. For the same compound, the HC50 in data set [2] was determined as 77.2 µM. The “Selectivity Index” value in [3] is 22.7; in data set [5] it was 27.6; in data set [8], 59.4; in data set [9], 12. Further, the LC50 with Leishmania pifanoi [4] was found to be 6.4 µM; with Leishmania donovani [7], 2.8 µM.
On to `CC[C@H](C)[C@H](NC(=O)[C@H](CCCC[N+](C)(C)C)NC(=O)[C@H](CCCC[N+](C)(C)C)NC(=O)[C@H](Cc1ccccc1)NC(=O)[C@H](CC(C)C)NC(=O)[C@H](CCCC[N+](C)(C)C)NC(=O)[C@H](Cc1c[nH]c2ccccc12)NC(=O)[C@@H](N)CCCC[N+](C)(C)C)C(=O)NCC(=O)N[C@@H](C)C(=O)N[C@H](C(=O)N[C@@H](CC(C)C)C(=O)N[C@@H](CCCC[N+](C)(C)C)C(=O)N[C@H](C(=O)N[C@@H](CC(C)C)C(N)=O)C(C)C)C(C)C` (H-[Lys(Me3)]W[Lys(Me3)]LF[Lys(Me3)][Lys(Me3)]IGAVL[Lys(Me3)]VL-NH2), for which the MIC50 in the data set with Acinetobacter baumannii and in the data set on Staphylococcus aureus was > 30 µM each time. In addition, the IC50 with Leishmania pifanoi [1] and with Leishmania donovani [6] was > 50 µM each time. In addition, the HC50 in data set [2] was > 200 µM. Also, the LC50 in the data set on Leishmania pifanoi [4] and in the data set on Leishmania donovani [7] was > 50 µM each time.
